ChEMBL document CHEMBL4339256, “Antibacterial Salinaphthoquinones from a Strain of the Bacterium Salinispora arenicola Recovered from the Marine Sediments of St. Peter and St. Paul Archipelago, Brazil” (2019)
The source made the active and inactive calls. The calls are words filed in the database; no cut-off is given here.

Legend:
[1] = tested on: Enterococcus faecalis; assay: Antimicrobial activity against vancomycin-resistant Enterococcus faecalis ATCC 51212 assessed as inhibition of microbial growth incubated for 24 hrs by broth microdilution assay; assay type: functional
Summary of the method: (§1)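 Strains pre-grown on Mueller Hinton agar 24 h at 35 ± 2 °C aerobically; colonies suspended in 0.85% NaCl, then diluted in Mueller Hinton broth to a final 5 × 10^5 CFU/mL. Broth microdilution per CLSI (2015) with 2-fold serial compound dilutions; rifampicin positive control. Incubated as above; MIC read as lowest concentration with no visible growth.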

[2] = tested on: Staphylococcus aureus; assay: Antimicrobial activity against Staphylococcus aureus ATCC 29213 assessed as inhibition of microbial growth incubated for 24 hrs by broth microdilution assay; assay type: functional
Summary of the method: (§2)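 Strains first grown on Mueller Hinton agar 24 h at 35 ± 2 °C, aerobic. Colonies were suspended in sterile 0.85% (w/v) NaCl and diluted into Mueller Hinton broth to a final 5 × 10^5 CFU/mL. Broth microdilution followed CLSI (2015), with 2-fold serial dilutions of compound and rifampicin as positive control. Plates were incubated under the same conditions. MIC was read as the lowest concentration with no visible growth.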

[3] = tested on: Staphylococcus aureus; assay: Antimicrobial activity against methicillin-resistant Staphylococcus aureus ATCC 43300 assessed as inhibition of microbial growth incubated for 24 hrs by broth microdilution assay; assay type: functional; summary of the method: as §1
[4] = tested on: Enterococcus faecalis; assay: Antimicrobial activity against Enterococcus faecalis ATCC 29212 assessed as inhibition of microbial growth incubated for 24 hrs by broth microdilution assay; assay type: functional; summary of the method: as §2
[5] = tested on: Escherichia coli; assay: Antimicrobial activity against Escherichia coli ATCC 25922 assessed as inhibition of microbial growth incubated for 24 hrs by broth microdilution assay; assay type: functional, organism-based; summary of the method: as §2

SMILES	MIC ([1]; ATCC 51212, 24 h) [µg/mL]	MIC ([2]; ATCC 29213, 24 h) [µg/mL]	MIC ([3]; ATCC 43300, 24 h) [µg/mL]	MIC ([4]; ATCC 29212, 24 h) [µg/mL]	MIC [5]	MIC [1]	MIC [2]	MIC [3]	MIC [4]
CO[C@H]1/C=C/O[C@@]2(C)Oc3c(C)c(O)c4c(O)c(c(/C=N/N5CCN(C)CC5)c(O)c4c3C2=O)NC(=O)/C(C)=C\C=C\[C@H](C)[C@H](O)[C@@H](C)[C@@H](O)[C@@H](C)[C@H](OC(C)=O)[C@@H]1C [RIFAMPIN]	≤ 0.03	≤ 0.03	≤ 0.03	≤ 0.03	–	–	–	–	–
Cc1cc(C)c(=O)oc1-c1c(O)c(C)cc2c1C(=O)C=C(N)C2=O	125	31	62	16	inactive	–	–	–	–
Cc1cc2c(c(C(=O)[C@@H](C)C3OC4[C@H](C)C(OC(=O)[C@H]4C)C3C)c1O)C(=O)C=C(N)C2=O (stereo partly specified)	–	–	–	–	–	inactive	inactive	inactive	inactive
Cc1cc2c(c(O)c1O)C(=O)C=C(N)C2=O	–	–	–	16	inactive	inactive	inactive	inactive	–
Cc1cc(C)c(=O)oc1-c1c(O)c(C)cc2c1C(=O)C(N)=CC2=O	–	–	–	125	–	inactive	inactive	inactive	–
CC(=O)CC1(C)Oc2c(C)cc3c(c2C1=O)C(=O)C=C(N)C3=O (stereo unspecified)	125	125	125	125	–	–	–	–	–
